In ChEMBL document CHEMBL1649398, “Synthesis and evaluation of tumor cell growth inhibition of methyl 3-amino-6-[(hetero)arylethynyl]thieno[3,2-b]pyridine-2-carboxylates. Structure-activity relationships, effects on the cell cycle and apoptosis” (Eur J Med Chem, 2011) one finds GI50, Activity and solubility data, which are given here for 15 compounds.

Data set [1] deals with MCF7. The experiment in a line: Growth inhibition of human MCF7 cells after 48 hrs by SRB assay. The settings on record: MCF7, 48 h. The data set is classed as functional. The procedure, abridged:
(§1)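 Adherent cells kept in RPMI-1640 with 5% heat-inactivated FBS, 2 mM glutamine and antibiotics at 37 °C, 5% CO₂. Plated at 1.5 ×10⁵ cells/mL (MCF-7) or 0.75 ×10⁵ cells/mL (A375-C5, NCI-H460) and grown 24 h. […] TCA fixation, SRB stain, absorbance 492 nm. GI₅₀ is 50% inhibition of net growth; mean ± SEM, three experiments in duplicate.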
(In general: The SRB assay estimates cell density from bound dye.)

Data set [2] is described as follows: Growth inhibition of human A375-C5 cells after 48 hrs by SRB assay. The settings on record: A375-C5, 48 h. The data set is classed as functional. The method, boiled down: as §1
The test system of data set [3] is NCI-H460. Nature of the data set: Growth inhibition of human NCI-H460 cells after 48 hrs by SRB assay. The data set is classed as functional. The settings on record: NCI-H460, 48 h. The procedure, abridged:
as §1

Data set [4] has as its system NCI-H460. Nature of the data set: Cell cycle arrest in human NCI-H460 cells assessed as accumulation at G2/M phase at GI50 after 48 hrs by flow cytometry. The data set is classed as functional. (A flow cytometer gives signals particle by particle.)
Data set [5] has as its system NCI-H460. The experiment in a line: Induction of apoptosis in human NCI-H460 cells at GI50 after 48 hrs by V-FITC/propidium iodide staining-based flow cytometry. The data set is classed as functional.
Data set [6] has as its system NCI-H460. The experiment in a line: Cell cycle arrest in human NCI-H460 cells assessed as accumulation at G0/G1 phase at GI50 after 48 hrs by flow cytometry. The data set is classed as functional.
In data set [7] the test system is NCI-H460. Nature of the data set: Cell cycle arrest in human NCI-H460 cells assessed as accumulation at S phase at GI50 after 48 hrs by flow cytometry. The data set is classed as functional.
A short description of data set [8]: Solubility of the compound in DMSO at 150 uM. The data set is classed as physicochemical.

As a reminder, the GI50 is the concentration giving 50% growth inhibition. On to `COC(=O)c1sc2cc(C#Cc3ccccc3)cnc2c1N`, for which the GI50 in data set [1], in data set [2] and in data set [3] was > 150 µM in each case.
Regarding `COC(=O)c1sc2cc(C#Cc3ccccn3)cnc2c1N`, the figures for the GI50 in data set [1], in data set [2] and in data set [3] were 37.4 µM, 13.9 µM and 34.9 µM, respectively.
For `C[S+](C)[O-]` [DIMETHYL SULFOXIDE], the Activity was determined as 16.1% in data set [4], 12.2% in data set [5], 55.1% in data set [6] and 28.8% in data set [7].
For the compound `COC(=O)c1sc2cc(C#Cc3ccc(N(C)C)cc3)cnc2c1N`, the GI50 in data set [1] worked out at 20.6 µM; in data set [2], 17.7 µM; in data set [3] it was 16.6 µM.
On to `COC(=O)c1sc2cc(C#Cc3ccc(F)cc3)cnc2c1N`, for which the GI50 in data set [1] was determined as 29 µM; in data set [2], 48.4 µM; in data set [3], 24 µM.
The corresponding values for `COC(=O)c1sc2cc(C#Cc3ccsc3)cnc2c1N` are 27.7 µM, 29.6 µM and 24.8 µM.
The corresponding values for `COC(=O)c1sc2cc(C#Cc3cccnc3)cnc2c1N` are > 150 µM, > 150 µM and > 150 µM.
For `COC(=O)c1sc2cc(C#Cc3cccc(N)c3)cnc2c1N`, the results for the 50% growth inhibitory concentration (GI50) in data set [1], in data set [2] and in data set [3] were 10.8 µM, 11.6 µM and 11.5 µM, respectively.
On to `COC(=O)c1sc2cc(C#Cc3ccccc3N)cnc2c1N`, for which the Activity is given as 24.6% in data set [4], 25.3% in data set [5], 54.7% in data set [6] and 23.1% in data set [7]. For the same compound, the GI50 worked out at 4.1 µM in data set [1], 3.1 µM in data set [2] and 5.7 µM in data set [3].
For `COC(=O)c1sc2cc(C#Cc3ccc(OC)cc3)cnc2c1N`, the Activity in data set [4] was 18.3%; in data set [5], 18.7%; in data set [6], 59.7%; in data set [7] it was 22%. Moreover, the GI50 was 0.46 µM in data set [1], > 37.5 µM in data set [2] and 0.32 µM in data set [3].
In the case of `COc1cccc2c1C(=O)c1c(O)c3c(c(O)c1C2=O)C[C@@](O)(C(=O)CO)C[C@@H]3O[C@H]1C[C@H](N)[C@H](O)[C@H](C)O1` [DOXORUBICIN], in data set [8], the solubility result is on record as “Insoluble”.
`COC(=O)c1sc2cc(C#Cc3ccccc3OC)cnc2c1N`: the GI50 in data set [1], in data set [2] and in data set [3] was > 47.3 µM throughout.
In the case of `COC(=O)c1sc2cc(C#Cc3cccc(OC)c3)cnc2c1N`, the GI50 was 33.4 µM in data set [1], > 75 µM in data set [2] and 49 µM in data set [3].
`COC(=O)c1sc2cc(C#Cc3ccc(N)cc3)cnc2c1N`: the Activity in data set [4] came out at 13.4%; in data set [5], 17%; in data set [6], 68%; in data set [7], 18.6%. The values for the GI50 in data set [1], in data set [2] and in data set [3] were 2.6 µM, 4.8 µM and 8.9 µM, respectively.
As for `COC(=O)c1sc2cc(C#Cc3ccccc3F)cnc2c1N`, the concentration for 50% growth inhibition (GI50) in data set [1], in data set [2] and in data set [3] was > 150 µM in each case.
